Read-outs that look alike come from different tables or passages of the source.
Key:
[1] = n-octanol-water coefficient; ref 22 (enalaprilat), ref 23 (hexarelin); cited from earlier work
[2] = ref 22 (enalaprilat), ref 23 (hexarelin); cited from earlier work
[3] = dissociation constant; cited from earlier work
[4] = compatibility/stability of study drugs in perfusion solution; format: physicochemical; details: solution pH 6.5, 37 °C; for concentration in perfusion solution, after: after 4 h; for concentration in perfusion solution, before: before 4 h
[5] = cited from earlier work; for basal permeability: recent rat SPIP study with transcellular PEs; for effect of transcellular PEs on jejunal permeability: sodium dodecyl sulfate (SDS) and caprate, rat SPIP in vivo
[6] = cited from earlier work
[7] = blood-to-lumen jejunal 51Cr-EDTA clearance; format: in vivo; details: hypotonic perfusate (100 mOsm) with lidocaine, rat SPIP, test vs control period
Summary of the method: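 Male Wistar Han rats (299–395 g) anaesthetised with inactin (180 mg/kg i.p., 5% w/v), body temperature held at 37.5 ± 0.5 °C, arterial pressure monitored. The proximal jejunal segment (about 10 cm) was single-pass perfused at 0.2 mL/min at 37 °C. A 30-min PBS stabilisation reached steady plasma 51Cr-EDTA. Then came 60 min of isotonic pH 7.4 control buffer holding both peptides, followed by 75 min of hypotonic (100 mOsm) perfusate with lidocaine 1 mg/mL. Clearance was computed as blood-to-lumen 51Cr-EDTA transport per 100 g wet jejunal tissue, expressed as the ratio of mean test-period (60 min) to mean control-period (45 min) values. n = 6 rats.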

[8] = Pefabloc SC at 0.3 mg/mL, in rat; cited from earlier work
[9] = rat single-pass intestinal perfusion; format: in vivo; details: with EDTA at 1 mg/mL or the two hypotonic (100 mOsm) perfusion solutions with or without lidocaine; rat SPIP, n = 6

concentration in perfusion solution, after [4] [µmol/L]	concentration in perfusion solution, before [4] [µmol/L]	Molecule	LogP [1]	HBA (hydrogen bond acceptor) [2]	HBD (hydrogen bond donor) [2]	basal permeability [5]	effect of transcellular PEs on jejunal permeability [5]	further results
84.8	83.9	C[C@H](N[C@@H](CCc1ccccc1)C(=O)O)C(=O)N1CCC[C@H]1C(=O)O [Enalaprilat]	−0.13	6	3	0.013 ± 0.009 × 10^−4 cm/s	substantially increased	pKa (footnote a, Acid) [3]: 7.84; pKa (footnote b, Base) [3]: 3.17
		semaglutide						terminal half-life in plasma [6]: ~1 week; bioavailability of the given oral dose ([6]; with SNAC): 0.4%–1.0
		O=C([O-])CN(CCN(CC(=O)[O-])CC(=O)[O-])CC(=O)[O-].[51Cr+3] [51Cr-EDTA, ^51chromium-labeled EDTA]						increase in CLCr-EDTA (permeability) [7]: 15 fold
		Cl.NCCc1ccc(S(=O)(=O)F)cc1 [Pefabloc SC]						inhibition of the intestinal degradation of hexarelin [8]: completely inhibits
		desmopressin						bioavailability of the given oral dose [6]: 0.1%
33.9	29.9	Hexarelin	0.73	9	11	0.0019 ± 0.0013 × 10^−4 cm/s	unaffected	Peff ratio (baseline vs. test) [9]: no increase; PSA (polar surface area) [2]: 300
